# Test results taken from ChEMBL document CHEMBL5380852, “N'-Phenylacetohydrazide Derivatives as Potent Ebola Virus Entry Inhibitors with an Improved Pharmacokinetic Profile” (J Med Chem, 2023).
# Activity calls are given as the source filed them. No cut-off for these calls is given here.
# Columns and labels:
# [1] = AUClast in BALB/c mouse brain at 50 mg/kg, po measured upto 24 hrs by LC-MS/MS method; type: ADME, organism-based; set-up: dose 50 mg/kg, time < 24 hrs, route po; details: in vivo
# In short: (§1)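 Male BALB/c mice aged 8–12 weeks (20–35 g) received one dose in a solution of 90% PBS pH 7.4, 5% solutol HS-15 and 5% NMP: 10 mg/kg i.p. or 50 mg/kg p.o. Three mice per time point, sampled up to 24 h. Plasma and brain were taken at each point and assayed by LC–MS/MS. Parameters came from noncompartmental analysis.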
# [2] = Selectivity index, ratio of CC50 for human HeLa cells to EC50 for pseudotyped Ebola virus infected in HeLa cells; type: toxicity, cell-based; details: read-out: Ratio CC50/EC50
# [3] = Selectivity index, ratio of CC50 for african green monkey Vero E6 cells to EC50 for wild type Zaire EBOV mayinga; type: cell-based, Vero C1008; details: read-out: Ratio CC50/EC50
# [4] = Inhibition of EBOV-GP to human C-terminal Flag tagged NPC1 protein protein interaction at 50 uM by ELISA
# In short: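 GP particles were cleaved with thermolysin (250 μg/mL, 1 h, 37 °C; stopped with 1 mM phosphoramidon) and captured on plates by anti-GP mAb KZ52. Purified Flag-tagged human NPC1 domain C (10 μg/mL), expressed in HEK293T, was added with or without compound at 50 μM. Bound protein was detected with anti-Flag-HRP and TMB at 450 nm, n = 3.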
# [5] = Tmax in BALB/c mouse plasma at 10 mg/kg, ip measured upto 24 hrs by LC-MS/MS method; type: ADME, organism-based; details: in vivo; in short: as §1
# [6] = Tmax in BALB/c mouse plasma at 50 mg/kg, po measured upto 24 hrs by LC-MS/MS method; type: ADME, organism-based; details: in vivo; in short: as §1
# [7] = Tmax in BALB/c mouse brain at 10 mg/kg, ip measured upto 24 hrs by LC-MS/MS method; type: ADME, organism-based; details: in vivo; in short: as §1
# [8] = Tmax in BALB/c mouse brain at 50 mg/kg, po measured upto 24 hrs by LC-MS/MS method; type: ADME, organism-based; details: in vivo; in short: as §1
# [9] = Cmax in BALB/c mouse plasma at 50 mg/kg, po measured upto 24 hrs by LC-MS/MS method; type: ADME, organism-based; set-up: dose 50 mg/kg, time < 24 hrs, route po; details: in vivo; in short: as §1
# [10] = Cmax in BALB/c mouse brain at 50 mg/kg, po measured upto 24 hrs by LC-MS/MS method; type: ADME, organism-based; set-up: time < 24 hrs, dose 50 mg/kg, route po; details: in vivo; in short: as §1
# [11] = AUClast in BALB/c mouse plasma at 10 mg/kg, ip measured upto 24 hrs by LC-MS/MS method; type: ADME, organism-based; set-up: dose 10 mg/kg, time < 24 hrs, route ip; details: in vivo; in short: as §1
# [12] = AUClast in BALB/c mouse plasma at 50 mg/kg, po measured upto 24 hrs by LC-MS/MS method; type: ADME, organism-based; set-up: time < 24 hrs, dose 50 mg/kg, route po; details: in vivo; in short: as §1
# [13] = AUClast in BALB/c mouse brain at 10 mg/kg, ip measured upto 24 hrs by LC-MS/MS method; type: ADME, organism-based; set-up: time < 24 hrs, dose 10 mg/kg, route ip; details: in vivo; in short: as §1
# [14] = test system: Ebolavirus; test: Antiviral activity against pseudotyped Ebola virus infected in HeLa cells preincubated for 1 hr followed by viral infection and measured after 48 hrs by steady-glo luciferase assay; type: functional, organism-based; details: Orthoebolavirus
# In short: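 HeLa cells (2×10^4/well; DMEM, 10% FBS, 1% L-glutamine, 37 °C, 5% CO2) were pretreated with compound for 1 h at 37 °C, then given 5000 TCID50 of HIV-luciferase lentivirus pseudotyped with EBOV-GP. After 48 h, cells were washed, lysed and luciferase read. Primary screen was at 10 μM final. […] EC50 is the mean of three independent experiments, from normalized dose–response fits with 95% CI.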
# [15] = Cytotoxicity against human HeLa cells assessed as reduction in cell viability incubated for 24 hrs by MTS assay; type: toxicity, cell-based
# In short: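 HeLa cells (2×10^4/well) were grown in DMEM with 10% FBS and exposed to compound at 0–200 μM for 24 h. Viability was read by MTS reduction at 490 nm, as a percentage of untreated cells, and CC50 was derived.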
# [16] = Cmax in BALB/c mouse plasma at 10 mg/kg, ip measured upto 24 hrs by LC-MS/MS method; type: ADME, organism-based; set-up: dose 10 mg/kg, time < 24 hrs, route ip; details: in vivo; in short: as §1
# [17] = Cmax in BALB/c mouse brain at 10 mg/kg, ip measured upto 24 hrs by LC-MS/MS method; type: ADME, organism-based; set-up: time < 24 hrs, dose 10 mg/kg, route ip; details: in vivo; in short: as §1
Structure (SMILES),AUClast [1] [ng·h/mL],selectivity ratio [2],selectivity ratio [3],inhibition [4],Tmax [5] [min],Tmax [6] [h],Tmax [7] [h],Tmax [8] [h],Cmax [9] [ng/mL],Cmax [10] [ng/mL],AUClast [11] [ng·h/mL],AUClast [12] [ng·h/mL],AUClast [13] [ng·h/mL],EC50 [14] [nM],CC50 at 24 h [15] [nM],Cmax [16] [ng/mL],Cmax [17] [ng/mL]
O=C(CCNCCN1CCN(Cc2ccccc2)CC1)NN(c1ccccc1)c1ccccc1,7109.56,274,13.1,Active,4.8,0.25,8,24,93.62,341.33,83.83,152.76,3886.74,,,,
CN(C)CCOc1ccc(/C(=C(/CCCl)c2ccccc2)c2ccccc2)cc1 [TOREMIFENE],,,,,,,,,,,,,,70,> 100000,,
O=C(CCNCCC1CCN(Cc2ccccc2)CC1)NN(c1ccccc1)c1ccccc1,,115,31.5,,4.8,0.25,8,4,,,559.47,,1142.02,,,283.42,51.03
